From ChEMBL document CHEMBL1687778, “Genetic determinants involved in the susceptibility of Pseudomonas aeruginosa to beta-lactam antibiotics” (2010)

Columns and labels:
Assay type in all cases: functional
Pseudomonas aeruginosa [1] = assay: Antimicrobial activity against Pseudomonas aeruginosa PA14 PA0503 harboring mutation in Putative biotin synthesis protein BioC by Etest method
In short: (§1)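 Overnight LB cultures (37°C) diluted in sterile 0.85% NaCl to about 1 × 10^7 CFU/ml. 100 µl spread on Mueller-Hinton agar, one Etest strip per plate, 18 h at 37°C. Ceftazidime, imipenem and meropenem tested. Wild-type PA14 plate included in each set. Each mutant verified in triplicate.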

Pseudomonas aeruginosa [2] = assay: Antimicrobial activity against Pseudomonas aeruginosa PA14 PA3978 harboring mutation in hypothetical protein by Etest method
In short: (§2)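 Etest MIC. Overnight LB cultures at 37°C were diluted in sterile 0.85% NaCl to about 1 × 10^7 CFU/ml. 100 µl was spread on Mueller-Hinton agar, one strip was placed per plate, and plates were incubated at 37°C for 18 h. Equal cell numbers were seeded per plate, and results were verified in triplicate. PA14 wild type was included in each set as a susceptibility control.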

Pseudomonas aeruginosa [3] = assay: Antimicrobial activity against Pseudomonas aeruginosa PA14 PA0479 harboring mutation in putative transcriptional regulator, LysR family by Etest method; in short: as §1
Pseudomonas aeruginosa [4] = assay: Antimicrobial activity against Pseudomonas aeruginosa PA14 PA2963 harboring mutation in putative aminodeoxychorismate lyase by Etest method; in short: as §1
Pseudomonas aeruginosa [5] = assay: Antimicrobial activity against Pseudomonas aeruginosa PA14 PA2621 harboring clpS mutant gene by Etest method; in short: as §1
Pseudomonas aeruginosa [6] = assay: Antimicrobial activity against Pseudomonas aeruginosa PA14 PA3247 harboring mutation in putative aspartyl aminopeptidase by Etest method; in short: as §1
Pseudomonas aeruginosa [7] = assay: Antimicrobial activity against Pseudomonas aeruginosa PA14 PA0908 harboring mutation in hypothetical protein by Etest method; in short: as §1
Pseudomonas aeruginosa [8] = assay: Antimicrobial activity against Pseudomonas aeruginosa PA14 PA2797 harboring mutation in putative anti-anti-sigma factor by Etest method; in short: as §1
Pseudomonas aeruginosa [9] = assay: Antimicrobial activity against Pseudomonas aeruginosa PA14 PA4007 harboring proA mutant gene by Etest method; in short: as §2
Pseudomonas aeruginosa [10] = assay: Antimicrobial activity against Pseudomonas aeruginosa PA14 PA5001 harboring mutation in conserved hypothetical protein by Etest method; in short: as §2
Pseudomonas aeruginosa [11] = assay: Antimicrobial activity against Pseudomonas aeruginosa PA14 PA0807 harboring ampDh3 mutant gene by Etest method; in short: as §1
Pseudomonas aeruginosa [12] = assay: Antimicrobial activity against Pseudomonas aeruginosa PA14 PA1553 harboring mutation in putative cytochrome c oxidase, cbb3 type, subunit II by Etest method; in short: as §1
Pseudomonas aeruginosa [13] = assay: Antimicrobial activity against Pseudomonas aeruginosa PA14 PA5366 harboring pstB mutant gene by Etest method; in short: as §2
Pseudomonas aeruginosa [14] = assay: Antimicrobial activity against Pseudomonas aeruginosa PA14 PA5038 harboring aroB mutant gene by Etest method; in short: as §2
Pseudomonas aeruginosa [15] = assay: Antimicrobial activity against Pseudomonas aeruginosa PA14 PA4459 harboring mutation in Conserved hypothetical protein by Etest method; in short: as §2
Pseudomonas aeruginosa [16] = assay: Antimicrobial activity against Pseudomonas aeruginosa PA14 PA3262 harboring fklB mutant gene by Etest method; in short: as §2
Pseudomonas aeruginosa [17] = assay: Antimicrobial activity against Pseudomonas aeruginosa PA14 PA3620 harboring mutS mutant gene by Etest method; in short: as §2
Pseudomonas aeruginosa [18] = assay: Antimicrobial activity against Pseudomonas aeruginosa PA14 PA4269 harboring rpoC mutant gene by Etest method; in short: as §2
Pseudomonas aeruginosa [19] = assay: Antimicrobial activity against Pseudomonas aeruginosa PA14 PA3145 harboring wbpL mutant gene by Etest method; in short: as §1
Pseudomonas aeruginosa [20] = assay: Antimicrobial activity against Pseudomonas aeruginosa PA14 PA5130 harboring mutation in putative rhodanese-like domain protein by Etest method; in short: as §2
Pseudomonas aeruginosa [21] = assay: Antimicrobial activity against Pseudomonas aeruginosa PA14 PA1195 harboring mutation in putative dimethylarginine dimethylaminohydrolase by Etest method; in short: as §1
Pseudomonas aeruginosa [22] = assay: Antimicrobial activity against Pseudomonas aeruginosa PA14 PA5005 harboring mutation in putative carbamoyltransferase by Etest method; in short: as §2
Pseudomonas aeruginosa [23] = assay: Antimicrobial activity against Pseudomonas aeruginosa PA14 PA4069 harboring mutation in putative dTDP-4-rhamnose reductase-related protein by Etest method; in short: as §2
Pseudomonas aeruginosa [24] = assay: Antimicrobial activity against Pseudomonas aeruginosa PA14 PA3433 harboring mutation in putative transcriptional regulator, LysR family by Etest method; in short: as §2
Pseudomonas aeruginosa [25] = assay: Antimicrobial activity against Pseudomonas aeruginosa PA14 PA3818 harboring suhB mutant gene by Etest method; in short: as §2
Pseudomonas aeruginosa [26] = assay: Antimicrobial activity against Pseudomonas aeruginosa PA14 PA4745 harboring nusA mutant gene by Etest method; in short: as §2
Pseudomonas aeruginosa [27] = assay: Antimicrobial activity against Pseudomonas aeruginosa PA14 PA4393 harboring mutation in putative permease by Etest method; in short: as §2
Pseudomonas aeruginosa [28] = assay: Antimicrobial activity against Pseudomonas aeruginosa PA14 PA14_23420 harboring mutation in putative zinc-binding dehydrogenase by Etest method; in short: as §1
Pseudomonas aeruginosa [29] = assay: Antimicrobial activity against Pseudomonas aeruginosa PA14 PA2615 harboring ftsK mutant gene by Etest method; in short: as §1
Pseudomonas aeruginosa [30] = assay: Antimicrobial activity against Pseudomonas aeruginosa PA14 PA14_59780 harboring rcsC mutant gene by Etest method; in short: as §1
Pseudomonas aeruginosa [31] = assay: Antimicrobial activity against Pseudomonas aeruginosa PA14 PA0402 harboring pyrB mutant gene by Etest method; in short: as §1
Pseudomonas aeruginosa [32] = assay: Antimicrobial activity against Pseudomonas aeruginosa PA14 PA5174 harboring mutation in putative beta-ketoacyl synthase by Etest method; in short: as §2
Pseudomonas aeruginosa [33] = assay: Antimicrobial activity against Pseudomonas aeruginosa PA14 PA0011 harboring mutation in putative 2-OH-lauroyltransferase by Etest method; in short: as §1
Pseudomonas aeruginosa [34] = assay: Antimicrobial activity against Pseudomonas aeruginosa PA14 PA14_15600 harboring mutation in conserved hypothetical protein by Etest method; in short: as §1
Pseudomonas aeruginosa [35] = assay: Antimicrobial activity against Pseudomonas aeruginosa PA14 PA2487 harboring mutation in hypothetical protein by Etest method; in short: as §1
Pseudomonas aeruginosa [36] = assay: Antimicrobial activity against Pseudomonas aeruginosa PA14 PA4550 harboring fimU mutant gene by Etest method; in short: as §2
Pseudomonas aeruginosa [37] = assay: Antimicrobial activity against Pseudomonas aeruginosa PA14 PA0420 harboring bioA mutant gene by Etest method; in short: as §1
Pseudomonas aeruginosa [38] = assay: Antimicrobial activity against Pseudomonas aeruginosa PA14 PA0401 harboring mutation in Noncatalytic dihydroorotase-like protein by Etest method; in short: as §1
Pseudomonas aeruginosa [39] = assay: Antimicrobial activity against Pseudomonas aeruginosa PA14 PA0427 harboring oprM mutant gene by Etest method; in short: as §1
Pseudomonas aeruginosa [40] = assay: Antimicrobial activity against Pseudomonas aeruginosa PA14 PA4402 harboring argJ mutant gene by Etest method; in short: as §2
Pseudomonas aeruginosa [41] = assay: Antimicrobial activity against Pseudomonas aeruginosa PA14 PA1348 harboring mutation in conserved hypothetical protein by Etest method; in short: as §1
Pseudomonas aeruginosa [42] = assay: Antimicrobial activity against Pseudomonas aeruginosa PA14 PA3667 harboring mutation in putative cysteine sulfinate desulfinase by Etest method; in short: as §2
Pseudomonas aeruginosa [43] = assay: Antimicrobial activity against Pseudomonas aeruginosa PA14 PA3520 harboring mutation in putative periplasmic metal-binding protein by Etest method; in short: as §2
Pseudomonas aeruginosa [44] = assay: Antimicrobial activity against Pseudomonas aeruginosa PA14 PA3050 harboring pyrD mutant gene by Etest method; in short: as §1
Pseudomonas aeruginosa [45] = assay: Antimicrobial activity against Pseudomonas aeruginosa PA14 PA5192 harboring pckA mutant gene by Etest method; in short: as §2
Pseudomonas aeruginosa [46] = assay: Antimicrobial activity against Pseudomonas aeruginosa PA14 PA0667 harboring mutation in putative metallopeptidase by Etest method; in short: as §1
Pseudomonas aeruginosa [47] = assay: Antimicrobial activity against Pseudomonas aeruginosa PA14 PA4946 harboring mutL mutant gene by Etest method; in short: as §2

Measured: MIC

C[C@@H](O)[C@H]1C(=O)N2C(C(=O)O)=C(S[C@@H]3CN[C@H](C(=O)N(C)C)C3)[C@H](C)[C@H]12 [MEROPENEM]
0.094 mg/L: Pseudomonas aeruginosa [8] | Pseudomonas aeruginosa [18] | Pseudomonas aeruginosa [19] | Pseudomonas aeruginosa [37] | Pseudomonas aeruginosa [44] | Pseudomonas aeruginosa [47]
0.5 mg/L: Pseudomonas aeruginosa [41]
0.064 mg/L: Pseudomonas aeruginosa [23] | Pseudomonas aeruginosa [25] | Pseudomonas aeruginosa [29] | Pseudomonas aeruginosa [38]
0.25 mg/L: Pseudomonas aeruginosa [7] | Pseudomonas aeruginosa [11] | Pseudomonas aeruginosa [14] | Pseudomonas aeruginosa [45]
0.047 mg/L: Pseudomonas aeruginosa [3]
0.38 mg/L: Pseudomonas aeruginosa [10] | Pseudomonas aeruginosa [43]
0.19 mg/L: Pseudomonas aeruginosa [5] | Pseudomonas aeruginosa [27] | Pseudomonas aeruginosa [40] | Pseudomonas aeruginosa [46]
0.023 mg/L: Pseudomonas aeruginosa [39]
0.125 mg/L: all other assays above
